Experimental data taken from ChEMBL document CHEMBL4387704, “Design, synthesis and biological evaluation of novel isoindolinone derivatives as potent histone deacetylase inhibitors” (Eur J Med Chem, 2019).
Calls of active or inactive are those of the source. The calls are words filed in the database; no cut-off is given here.

How the values were obtained:
NCI/ADR-RES = assay: Growth inhibition of human NCI/ADR-RES cells assessed as cell growth inhibition at 10 uM incubated for 48 hrs by sulforhodamine B assay; format: functional; settings: read-out: GI
[1] = Metabolic stability in human liver microsomes assessed as half life at 1 uM preincubated for 10 mins followed by NADPH addition measured upto 60 mins by LC-MS/MS analysis; format: ADME, Microsome
In short: (§1)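 Liver microsomes from male SD rat, dog or human at 0.5 mg/mL in 100 mM potassium phosphate pH 7.4 with 1 μM compound. Prewarmed 37 °C 10 min, started with 1 mM NADPH. Stopped at 0, 5, 10, 20, 40, 60 min with cold methanol containing glibenclamide internal standard; supernatant by LC–MS/MS; T1/2 and CLint derived.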

HCT-116 [2] = assay: Growth inhibition of human HCT116 cells assessed as cell growth inhibition at 10 uM incubated for 48 hrs by sulforhodamine B assay; format: functional; settings: HCT-116, 48 h, read-out: GI
OVCAR-3 = assay: Growth inhibition of human OVCAR3 cells assessed as cell growth inhibition at 10 uM incubated for 48 hrs by sulforhodamine B assay; format: functional; settings: OVCAR-3, 48 h, read-out: GI
SF-539 = assay: Growth inhibition of human SF539 cells assessed as cell growth inhibition at 10 uM incubated for 48 hrs by sulforhodamine B assay; format: functional; settings: SF-539, 48 h, read-out: GI
[3] = Metabolic stability in dog liver microsomes assessed as half life at 1 uM preincubated for 10 mins followed by NADPH addition measured upto 60 mins by LC-MS/MS analysis; format: ADME, Canis lupus familiaris, Microsome; in short: as §1
HCC 2998 = assay: Growth inhibition of human HCC2998 cells assessed as cell growth inhibition at 10 uM incubated for 48 hrs by sulforhodamine B assay; format: functional; settings: HCC 2998, 48 h, read-out: GI
HL-60(TB) = assay: Growth inhibition of human HL-60(TB) cells assessed as cell growth inhibition at 10 uM incubated for 48 hrs by sulforhodamine B assay; format: functional; settings: HL-60, 48 h, read-out: GI
K562 [4] = assay: Potency index, ratio of IC50 of chidamide to IC50 of test compound against human K562 cells; format: functional
HCT-15 = assay: Growth inhibition of human HCT15 cells assessed as cell growth inhibition at 10 uM incubated for 48 hrs by sulforhodamine B assay; format: functional; settings: HCT-15, 48 h, read-out: GI
K562 [5] = assay: Growth inhibition of human K562 cells assessed as cell growth inhibition at 10 uM incubated for 48 hrs by sulforhodamine B assay; format: functional; settings: K562, 48 h, read-out: GI
MCF7 [6] = assay: Antiproliferative activity against human MCF7 assessed as reduction in cell viability measured after 72 hrs using alamar blue based fluorescence method; format: functional; settings: MCF7, 72 h
In short: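 HCT116 and MCF-7 grown in McCoy's 5A with 10% FBS and penicillin/streptomycin at 37 °C, 5% CO2. Cells plated in 96-well format and exposed to drug for 72 h. Alamar blue (1 mM solution) added, incubated 5–6 h, fluorescence read at 530/590 nm.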

A498 = assay: Growth inhibition of human A498 cells assessed as cell growth inhibition at 10 uM incubated for 48 hrs by sulforhodamine B assay; format: functional; settings: A498, 48 h, read-out: GI
T47D = assay: Growth inhibition of human T47D cells assessed as cell growth inhibition at 10 uM incubated for 48 hrs by sulforhodamine B assay; format: functional; settings: read-out: GI
OVCAR-5 = assay: Growth inhibition of human OVCAR5 cells assessed as cell growth inhibition at 10 uM incubated for 48 hrs by sulforhodamine B assay; format: functional; settings: OVCAR-5, 48 h, read-out: GI
Histone deacetylase 3 = Histone deacetylase 3 (Homo sapiens, UniProt O15379); assay: Inhibition of HDAC3 (unknown origin) using Fluor de Lys substrate by fluorescence assay relative to control
Sequence of Histone deacetylase 3 (O15379 whole entry, canonical isoform): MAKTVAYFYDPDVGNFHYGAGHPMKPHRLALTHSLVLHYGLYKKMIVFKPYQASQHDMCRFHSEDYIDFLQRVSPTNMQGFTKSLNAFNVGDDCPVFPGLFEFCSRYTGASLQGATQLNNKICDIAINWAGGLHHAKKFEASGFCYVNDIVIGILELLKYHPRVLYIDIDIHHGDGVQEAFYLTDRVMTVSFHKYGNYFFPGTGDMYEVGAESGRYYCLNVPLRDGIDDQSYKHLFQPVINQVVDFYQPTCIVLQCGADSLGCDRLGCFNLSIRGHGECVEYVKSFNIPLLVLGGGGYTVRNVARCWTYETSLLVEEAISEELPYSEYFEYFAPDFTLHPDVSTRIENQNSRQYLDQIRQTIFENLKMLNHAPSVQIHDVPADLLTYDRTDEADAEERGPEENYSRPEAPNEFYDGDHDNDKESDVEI
In short: (§2)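 Recombinant HDAC isoform assays run by a contract lab. Compounds in DMSO, 10-dose IC50 mode, 3-fold serial dilution from 50 μM. Duplicate runs; IC50 from curve fitting.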

NCI-H522 = assay: Growth inhibition of human NCI-H522 cells assessed as cell growth inhibition at 10 uM incubated for 48 hrs by sulforhodamine B assay; format: functional; settings: NCI-H522, 48 h, read-out: GI
UACC-62 = assay: Growth inhibition of human UACC62 cells assessed as cell growth inhibition at 10 uM incubated for 48 hrs by sulforhodamine B assay; format: functional; settings: UACC-62, 48 h, read-out: GI
MCF7 [7] = assay: Potency index, ratio of IC50 of chidamide to IC50 of test compound against human MCF7 cells; format: functional
SNB-19 = assay: Growth inhibition of human SNB19 cells assessed as cell growth inhibition at 10 uM incubated for 48 hrs by sulforhodamine B assay; format: functional; settings: SNB-19, 48 h, read-out: GI
SK-OV-3 = assay: Growth inhibition of human SKOV3 cells assessed as cell growth inhibition at 10 uM incubated for 48 hrs by sulforhodamine B assay; format: functional; settings: SK-OV-3, 48 h, read-out: GI
SN12C = assay: Growth inhibition of human SN12C cells assessed as cell growth inhibition at 10 uM incubated for 48 hrs by sulforhodamine B assay; format: functional; settings: read-out: GI
MCF7 [8] = assay: Growth inhibition of human MCF7 cells assessed as cell growth inhibition at 10 uM incubated for 48 hrs by sulforhodamine B assay; format: functional; settings: MCF7, 48 h, read-out: GI
[9] = molecular target: Protein deacetylase HDAC6 (Homo sapiens) (UniProt Q9UBN7); assay: Inhibition of HDAC6 (unknown origin) using Fluor de Lys substrate by fluorescence assay relative to control; in short: as §2
Sequence of Protein deacetylase HDAC6 (Homo sapiens) (Q9UBN7 whole entry): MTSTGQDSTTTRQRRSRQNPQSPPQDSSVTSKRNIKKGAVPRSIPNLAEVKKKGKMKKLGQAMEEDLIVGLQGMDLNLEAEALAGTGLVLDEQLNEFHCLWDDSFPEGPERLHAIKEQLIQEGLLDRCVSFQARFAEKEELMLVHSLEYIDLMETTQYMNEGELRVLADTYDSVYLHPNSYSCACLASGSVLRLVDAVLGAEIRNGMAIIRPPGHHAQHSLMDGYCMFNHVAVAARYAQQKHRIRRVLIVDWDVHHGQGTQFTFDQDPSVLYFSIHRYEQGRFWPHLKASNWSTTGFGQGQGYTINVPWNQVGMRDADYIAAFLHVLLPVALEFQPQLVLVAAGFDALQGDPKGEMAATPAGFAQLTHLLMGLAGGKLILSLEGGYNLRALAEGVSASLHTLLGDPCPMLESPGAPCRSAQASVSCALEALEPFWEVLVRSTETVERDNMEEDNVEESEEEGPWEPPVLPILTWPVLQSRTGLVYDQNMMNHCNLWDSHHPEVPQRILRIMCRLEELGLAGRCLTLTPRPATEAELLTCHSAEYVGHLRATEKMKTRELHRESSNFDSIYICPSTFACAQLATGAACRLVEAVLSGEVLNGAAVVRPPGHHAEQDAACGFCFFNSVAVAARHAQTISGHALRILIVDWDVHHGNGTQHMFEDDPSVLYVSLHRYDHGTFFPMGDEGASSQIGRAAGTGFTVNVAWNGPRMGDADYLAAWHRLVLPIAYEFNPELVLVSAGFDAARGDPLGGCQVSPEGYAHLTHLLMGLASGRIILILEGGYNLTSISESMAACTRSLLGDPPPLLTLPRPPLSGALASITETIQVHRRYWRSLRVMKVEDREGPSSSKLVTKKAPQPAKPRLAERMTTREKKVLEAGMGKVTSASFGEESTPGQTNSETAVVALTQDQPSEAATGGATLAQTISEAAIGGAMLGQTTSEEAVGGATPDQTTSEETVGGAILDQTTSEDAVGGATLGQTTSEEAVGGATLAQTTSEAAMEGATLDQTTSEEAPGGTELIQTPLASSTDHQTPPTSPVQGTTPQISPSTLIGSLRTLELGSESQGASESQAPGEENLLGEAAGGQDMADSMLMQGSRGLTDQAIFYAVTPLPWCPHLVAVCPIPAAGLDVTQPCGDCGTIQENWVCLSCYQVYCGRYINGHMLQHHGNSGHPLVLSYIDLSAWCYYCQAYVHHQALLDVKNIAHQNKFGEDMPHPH

DU-145 = assay: Growth inhibition of human DU145 cells assessed as cell growth inhibition at 10 uM incubated for 48 hrs by sulforhodamine B assay; format: functional; settings: DU-145, 48 h, read-out: GI
[10] = AUC (0 to t) in Sprague-Dawley rat at 1 mg/kg, iv by LC-MS/MS analysis; format: ADME, organism-based; settings: in vivo
[11] = Terminal half life in Sprague-Dawley rat at 1 mg/kg, iv by LC-MS/MS analysis; format: ADME, organism-based; settings: in vivo, read-out: beta t1/2 (converted)
In short: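 Male SD rats (199-214 g), three per route, single dose 1 mg/kg iv or 10 mg/kg po. Jugular blood (~200 μL) into heparinized tubes at set times; plasma by centrifugation, protein precipitation with acetonitrile containing verapamil and glibenclamide; drug measured by LC-MS/MS.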

HCT-116 [12] = assay: Potency index, ratio of IC50 of chidamide to IC50 of test compound against human HCT116 cells; format: functional
COLO 205 = assay: Growth inhibition of human COLO205 cells assessed as cell growth inhibition at 10 uM incubated for 48 hrs by sulforhodamine B assay; format: functional; settings: COLO 205, 48 h, read-out: GI
HL-60 = assay: Antiproliferative activity against human HL60 assessed as reduction in cell viability measured after 72 hrs using alamar blue based fluorescence method; format: functional; settings: HL-60, 72 h
In short: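 Leukemia lines grown in IMDM with penicillin/streptomycin, HL-60 with 20% FBS and K562 with 10% FBS, at 37 °C, 5% CO2. Cells in 96-well plates exposed to drug for 72 h. Alamar blue (1 mM solution) added for 5–6 h, fluorescence read at 530/590 nm.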

Compound `Nc1cc(F)ccc1NC(=O)c1ccc(CNC(=O)/C=C2\NC(=O)c3ccccc32)cc1` has an inhibition of growth at 10 µM (NCI/ADR-RES) of 18%, a half-life at 1 µM [1] of 4.87 h and an inhibition of growth at 10 µM (HCT-116 [2]) of 73.3%. It also gave an inhibition of growth at 10 µM (OVCAR-3) of 42%, an inhibition of growth at 10 µM (SF-539) of 44.8% and a half-life at 1 µM [3] of 3.35 h. For the same compound, the inhibition of growth at 10 µM (HCC 2998) was 20.4%, the inhibition of growth at 10 µM (HL-60(TB)) was 84% and the “Ratio IC50” value (K562 [4]) was 4. For the same compound, the inhibition of growth at 10 µM (HCT-15) was 0.12%, the inhibition of growth at 10 µM (K562 [5]) was 61.6% and the IC50 (MCF7 [6]) was 14600 nM. It also gave an inhibition of growth at 10 µM (A498) of 47.1%, an inhibition of growth at 10 µM (T47D) of 58.2% and an inhibition of growth at 10 µM (OVCAR-5) of 36.4%. It also gave an IC50 (Histone deacetylase 3) of 112 nM, an inhibition of growth at 10 µM (NCI-H522) of 70.7% and an inhibition of growth at 10 µM (UACC-62) of 57.8%. For the same compound, the “Ratio IC50” value (MCF7 [7]) was 2, the inhibition of growth at 10 µM (SNB-19) was 13.6% and the inhibition of growth at 10 µM (SK-OV-3) was 29.5%. For the same compound, the inhibition of growth at 10 µM (SN12C) was 30.8%, the inhibition of growth at 10 µM (MCF7 [8]) was 35.5% and the inhibition [9] was “inactive”. For the same compound, the inhibition of growth at 10 µM (DU-145) was 13%, the AUC(0-t) [10] was 781 ng·h/mL and the half-life [11] was 0.39 h. For the same compound, the “Ratio IC50” value (HCT-116 [12]) was 2.5, the inhibition of growth at 10 µM (COLO 205) was 27.8% and the IC50 (HL-60) was 373 nM.
